Assays:
[1] = test system: Plasmodium berghei (NK65); assay: Antimalarial suppressive test against Plasmodium berghei in mice; format: in vivo; conditions: P. berghei; for Inhibition of parasitaemia at days after parasite inoculation (%) Fifth: day 5; for Inhibition of parasitaemia at days after parasite inoculation (%) Ninth: day 9
Outline: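 Oral 4-day-type suppressive test, run once. P. berghei NK65 (chloroquine-sensitive) blood stages kept at -70 °C and passaged weekly in outbred Swiss mice. Adult female mice (20 ± 2 g) received 1 × 10^5 infected erythrocytes and were randomised into groups of three 24 h later. […] Parasitaemia was read on Giemsa-stained tail-blood smears on days 5 and 9, as inhibition versus untreated mice (100%).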

[2] = test system: normal monkey kidney cells (BGM); assay: Cytotoxicity MTT assay, BGM cells; format: cell-based; conditions: for BGM MLD50: BGM cells, 24 h, MTT, unit only from tested concentrations
[3] = test system: human hepatocellular liver carcinoma cell line (HepG2); assay: Cytotoxicity MTT assay, HepG2 cells; format: cell-based; conditions: 24 h, unit only from tested concentrations
[4] = test system: Plasmodium falciparum W2 clone (chloroquine-resistant); assay: In vitro activity against P. falciparum blood-stage parasites, anti-HRPII test; format: cell-based; conditions: classified by IC50
[5] = chloroquine 20 mg/kg, listed as chloroquine
[6] = oral 100 mg/kg for three consecutive days

CCN(CC)CCCC(C)Nc1ccnc2cc(Cl)ccc12 (stereo not shown) [Chloroquine]
Activity ([1]; chloroquine 20 mg/kg): Cure
Inhibition of parasitaemia at days after parasite inoculation (%) Fifth ([1]; chloroquine 20 mg/kg): 100%
Inhibition of parasitaemia at days after parasite inoculation (%) Ninth ([1]; chloroquine 20 mg/kg): 100%
Activity [1, 5]: clearing parasitaemia
survival of mice [1, 5]: maintaining survival of the mice

CC(C)=CCC1=C(O)C(=O)c2ccccc2C1=O [Compound 10, Lapachol]
BGM MLD50 [2]: 1,785.1 ± 888.3 µM
HepG2 MLD50 [3]: 1,491.7 ± 321.4 µM

CC(C)=CC1=C(O)C(=O)c2ccccc2C1=O [Compound 11, Nor-lapachol]
BGM MLD50 [2]: 1,608.8 ± 221.8 µM
in vivo activity class ([1]; oral 100 mg/kg): inactive
Inhibition of parasitaemia at days after parasite inoculation (%) Fifth [1, 6]: 21%
Inhibition of parasitaemia at days after parasite inoculation (%) Ninth [1, 6]: 21%
in vitro activity class against P. falciparum [4]: partially active (those with IC50 values between 5-30 µM were considered partially active)
HepG2 MLD50 [3]: 1,698.6 ± 94.8 µM

CC(C)/C=C/C1=C(O)C(=O)c2ccccc2C1=O [Compound 12, Iso-lapachol]
BGM MLD50 [2]: 1,388.9 ± 592.5 µM
difference in cytotoxicity between HepG2 and BGM cells ([2]; HepG2 versus BGM): near two-fold increase
in vitro activity class against P. falciparum [4]: partially active (those with IC50 values between 5-30 µM were considered partially active)
HepG2 MLD50 [3]: ≥ 4,127.6 µM

CC1=C(O)C(=O)c2ccccc2C1=O [Compound 13, 2-hydroxy-3-methyl-1,4-naphthoquinone]
BGM MLD50 [2]: ≥ 5,314.1 µM
HepG2 MLD50 [3]: 5,308.2 ± 8.3 µM

From PMC4156448 (Memórias do Instituto Oswaldo Cruz, 2014)
